Assay results published in ChEMBL document CHEMBL1148560, “Synthesis and biological evaluation of novel C (7) modified chrysin analogues as antibacterial agents” (2006).
Converted amounts (≈) assume the structure as drawn.

Legend:
Format in all cases: functional
[1] = test system: Chromobacterium violaceum; test: Antibacterial activity against gram negative Chromobacterium violaceum(MTCC 2656)
Method in brief: (§1)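 MIC determined by broth dilution per NCCL standards; test panel comprised Gram-positive Bacillus subtilis (MTCC 441), Bacillus sphaericus (MTCC 11), Staphylococcus aureus (MTCC 96) and Gram-negative Chromobacterium violaceum (MTCC 2656), Klebsiella aerogenes (MTCC 39), Pseudomonas aeruginosa (MTCC 741); highest concentration tested 200 μg/ml; penicillin and streptomycin run under identical conditions as reference agents.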

[2] = test system: Lysinibacillus sphaericus; test: Antibacterial activity against gram positive Bacillus sphaericus (MTCC 11)
Method in brief: (§2)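 MICs were determined by broth dilution following National Committee for Clinical Laboratory (NCCL) standards. The same conditions were used for penicillin and streptomycin as reference agents.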

Bacillus subtilis = test: Antibacterial activity against gram positive Bacillus subtilis MTCC 441; method in brief: as §1
Klebsiella aerogenes = test: Antibacterial activity against gram negative Klebsiella aerogenes(MTCC 39); method in brief: as §1
Staphylococcus aureus = test: Antibacterial activity against gram positive Staphylococcus aureus(MTCC 96); method in brief: as §1
Pseudomonas aeruginosa = test: Antibacterial activity against gram negative Pseudomonas aeruginosa (MTCC 741); method in brief: as §2

SMILES	MIC [1]	MIC [2]	MIC (Bacillus subtilis)	MIC (Klebsiella aerogenes)	MIC (Staphylococcus aureus)	MIC (Pseudomonas aeruginosa)
CN(C)CCCCCCOc1cc(O)c2c(=O)cc(-c3ccccc3)oc2c1	25 µg/mL (≈ 65.5 µM)	12.5 µg/mL (≈ 32.8 µM)	12.5 µg/mL (≈ 32.8 µM)	25 µg/mL (≈ 65.5 µM)	25 µg/mL (≈ 65.5 µM)	
O=c1cc(-c2ccccc2)oc2cc(OCCCCCCN3CCOCC3)cc(O)c12	25 µg/mL (≈ 59 µM)	25 µg/mL (≈ 59 µM)	25 µg/mL (≈ 59 µM)	25 µg/mL (≈ 59 µM)	25 µg/mL (≈ 59 µM)	
CN(C)CCCOc1cc(O)c2c(=O)cc(-c3ccccc3)oc2c1	12.5 µg/mL (≈ 36.8 µM)	12.5 µg/mL (≈ 36.8 µM)	25 µg/mL (≈ 73.7 µM)	25 µg/mL (≈ 73.7 µM)	12.5 µg/mL (≈ 36.8 µM)	
O=c1cc(-c2ccccc2)oc2cc(OCCCCN3CCOCC3)cc(O)c12	6.25 µg/mL (≈ 15.8 µM)	6.25 µg/mL (≈ 15.8 µM)	6.25 µg/mL (≈ 15.8 µM)	12.5 µg/mL (≈ 31.6 µM)	12.5 µg/mL (≈ 31.6 µM)	
O=c1cc(-c2ccccc2)oc2cc(OCCCCCCN3CCCCC3)cc(O)c12	25 µg/mL (≈ 59.3 µM)	12.5 µg/mL (≈ 29.7 µM)	25 µg/mL (≈ 59.3 µM)	25 µg/mL (≈ 59.3 µM)	25 µg/mL (≈ 59.3 µM)	
CN1CCN(CCCOc2cc(O)c3c(=O)cc(-c4ccccc4)oc3c2)CC1	12.5 µg/mL (≈ 31.7 µM)	12.5 µg/mL (≈ 31.7 µM)	12.5 µg/mL (≈ 31.7 µM)	25 µg/mL (≈ 63.4 µM)	25 µg/mL (≈ 63.4 µM)	
O=c1cc(-c2ccccc2)oc2cc(OCCCN3CCCCC3)cc(O)c12	6.25 µg/mL (≈ 16.5 µM)	12.5 µg/mL (≈ 32.9 µM)	25 µg/mL (≈ 65.9 µM)	25 µg/mL (≈ 65.9 µM)	12.5 µg/mL (≈ 32.9 µM)	
CN1CCN(CCCCOc2cc(O)c3c(=O)cc(-c4ccccc4)oc3c2)CC1	6.25 µg/mL (≈ 15.3 µM)	6.25 µg/mL (≈ 15.3 µM)	25 µg/mL (≈ 61.2 µM)	12.5 µg/mL (≈ 30.6 µM)	12.5 µg/mL (≈ 30.6 µM)	
O=c1cc(-c2ccccc2)oc2cc(OCCCCN3CCCCC3)cc(O)c12	6.25 µg/mL (≈ 15.9 µM)	12.5 µg/mL (≈ 31.8 µM)	12.5 µg/mL (≈ 31.8 µM)	25 µg/mL (≈ 63.5 µM)	25 µg/mL (≈ 63.5 µM)	
CN(C)CCCCOc1cc(O)c2c(=O)cc(-c3ccccc3)oc2c1	12.5 µg/mL (≈ 35.4 µM)	6.25 µg/mL (≈ 17.7 µM)	6.25 µg/mL (≈ 17.7 µM)	25 µg/mL (≈ 70.7 µM)	25 µg/mL (≈ 70.7 µM)	
O=c1cc(-c2ccccc2)oc2cc(OCCCN3CCOCC3)cc(O)c12	12.5 µg/mL (≈ 32.8 µM)	12.5 µg/mL (≈ 32.8 µM)	12.5 µg/mL (≈ 32.8 µM)	25 µg/mL (≈ 65.5 µM)	25 µg/mL (≈ 65.5 µM)	
CN1CCN(CCCCCCOc2cc(O)c3c(=O)cc(-c4ccccc4)oc3c2)CC1	12.5 µg/mL (≈ 28.6 µM)	25 µg/mL (≈ 57.3 µM)	25 µg/mL (≈ 57.3 µM)	25 µg/mL (≈ 57.3 µM)	12.5 µg/mL (≈ 28.6 µM)	
O=c1cc(-c2ccccc2)oc2cc(O)cc(O)c12 [CHRYSIN]	25 µg/mL (≈ 98.3 µM)	25 µg/mL (≈ 98.3 µM)	50 µg/mL (≈ 197 µM)	50 µg/mL (≈ 197 µM)	50 µg/mL (≈ 197 µM)	
CC1(C)S[C@@H]2[C@H](NC(=O)Cc3ccccc3)C(=O)N2[C@H]1C(=O)O [PENICILLIN G]	12.5 µg/mL (≈ 37.4 µM)	3.12 µg/mL (≈ 9.35 µM)	1.56 µg/mL (≈ 4.67 µM)	6.25 µg/mL (≈ 18.7 µM)	1.56 µg/mL (≈ 4.67 µM)	6.25 µg/mL (≈ 18.7 µM)
CN[C@@H]1[C@H](O[C@H]2[C@H](O[C@H]3[C@H](O)[C@@H](O)[C@H](N=C(N)N)[C@@H](O)[C@@H]3N=C(N)N)O[C@@H](C)[C@]2(O)C=O)O[C@@H](CO)[C@H](O)[C@H]1O [STREPTOMYCIN]	3.12 µg/mL (≈ 5.37 µM)	12.5 µg/mL (≈ 21.5 µM)	6.25 µg/mL (≈ 10.7 µM)	1.56 µg/mL (≈ 2.69 µM)	6.25 µg/mL (≈ 10.7 µM)	1.56 µg/mL (≈ 2.69 µM)
